Assay results: the EternaBench riboswitch data

Test system: MS2 coat protein
Assay: apparent Kd, MS2 coat protein; higher = weaker binding; RNA-MaP array; FMN 200 µM where present
Method in brief: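 In 100 mM Tris-HCl pH 7.5, 80 mM KCl, 4 mM MgCl2, BSA, DTT, yeast tRNA and Tween-20, SNAP-549-labelled MS2 coat protein was titrated from 0.7 or 1.5 nM, doubling to 3 µM, over designs transcribed by stalled E. coli RNA polymerase on Illumina sequencing-chip clusters. This was done first without ligand, then with ligand held constant. After green signal was normalised to red-channel RNA signal and control-cluster median Fmax, the apparent Kd was taken as the median of filtered per-cluster binding-curve fits.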

[1] = designed as: ON switch for flavin mononucleotide, no ligand
[2] = ligand present: flavin mononucleotide, designed as: ON switch for flavin mononucleotide
[3] = designed as: OFF switch for flavin mononucleotide, no ligand
[4] = ligand present: flavin mononucleotide, designed as: OFF switch for flavin mononucleotide

| Sequence | apparent Kd [1] | apparent Kd [2] | apparent Kd [3] | apparent Kd [4] |
| --- | --- | --- | --- | --- |
| GUCGGAAACGACAAGUAGCAAUCGGAGGAUAUUCAUUAAAACAUGAGGAUCACCCAUGUAAAUUGGGAGAAGGCCGAUUGCUAC | 0.0178 µM | 0.00531 µM | – | – |
| ACUUGUUACUUAAUCAUUGAUUUGUAGGAUAUACGUACAUGAGGAUCACCCAUGUUACAUGGUAUGUAGAAGGACAUCUAAUUU | – | – | 0.011 µM | 0.0112 µM |
| UUUACAUGAGGAUCACCCAUGUAUAGAACGGUUAAUUAAAGUGAGGAUAUACAUAAUUUUAAAUUGUAGAAGGCACUGGGUACA | 0.0144 µM | 0.0199 µM | – | – |
| GUAACGCUUGACAUGAGGAUCACCCAUGUUAGAUUGUUAUGUCAGGAUAUAGUCUAGAAACUAGACUAGAAGGGAUAUGUUGCU | 0.0593 µM | 0.029 µM | – | – |
| UUUUCGCGCGCAGGAUAUCCCAUGUGGUUCACACAUGAGGAUCACCCAUGUUUCACCCAUGUGCGGGAGAAGGGUGCGCGUUUC | 0.368 µM | 0.189 µM | – | – |
| UUAUUGUGAGGAUAUCAGGUGUGCUAGCGUACUGGUACAUCUGAGAAGGCACAUGAGGAUCACCCAUGUUCCUU | – | – | 0.0143 µM | 0.0373 µM |
| UCCUACAUGGGAGGAUAUGGGACAUGAGGAUCACCCAUGUGAAAAUUAAAUAUGCCGAGAGGCAACUAGAAGGCCCAUGUAGGU | 0.0358 µM | 0.0192 µM | – | – |
| UGCACUAGAUGAGGAUAUGCACAUGAGGAUCACCCAUGUGUGUGCUGCGGUGGUGAUCUGUAAAUGCAGAAGGCAUUCGGGCGG | – | – | 0.111 µM | 0.0639 µM |
| ACAGGCUUCGAGAAGGACAUGAGGAUCACCCAUGUGCGUGUGAAGCAGCCGUGAGGCUGCAUCAUGUAGGAUAUCGGAGUCUGU | – | – | 0.0638 µM | 0.374 µM |
| UUGGACGUCGUAGGAUAUGUAUGAUAUUCCUACAUGAGGAUCACCCAUGUUGACAUGGAAGAAGGACAGAAGGACGAUGUCCAU | 0.0058 µM | 0.00456 µM | – | – |
| GUAUAUAUAUAAGGAUAUAAGUCUAGGACAUGAGGAUCACCCAUGUGUGUCUUAGAAGGUAUAUAUGUAAUACUGUUACAGUAA | 0.0648 µM | 0.0142 µM | – | – |
| CUGGAAGUCGUAGGAUAUGGUGAUGUACAUGAGGAUCACCCAUGUCCGUCUUCUCUCACAAGAUGCCAGAAGGACGACUUCCGG | 0.625 µM | 0.101 µM | – | – |
| CGCUACACCCAGAAGGACAUGAGGAUCACCCAUGUAGGAUAUGGGAGACACAGUCCCAUGUAGAGAAAUUACGCUAGUGUAGCG | – | 0.079 µM | – | – |
| GGUGCAGUGUAGAAGGCAGAUCUGAUUCAGAUCUGAGGAUAUACAUGAGGAUCACCCAUGUUAUGCACCAGCACGAGAGUGCAA | – | – | 0.00628 µM | 0.00876 µM |
| CCUCUACAUGAGGAUCACCCAUGUGAGGAUAUGCGAGGCGCGCUCGAUGAGCGCGCCGGUAGAAGGCAUGUGGU | – | – | 0.0232 µM | 0.0499 µM |
| CACCGCGACAACGCGGUGUCACAUGAGGAUCACCCAUGUUCACAGGAUAUGCGAUAGCCAACGAAGCAGAAGGGUGAUUACUUA | 0.0411 µM | 0.111 µM | – | – |
| UUAAAUCAUGUAGGAUAUGCAUGGCGAAGCUACGCAGAAGGACAUGAGGAUCACCCAUGUUAAAGCUACCGAGUACGGUGGCAA | – | – | 0.121 µM | 0.193 µM |
| GUGAGUGGUCAGGAUAUGCUGUACAAAAGUACAGCAGAAGGGACUACAUGAGGAUCACCCAUGUUUACUUCAUG | – | – | 0.268 µM | 0.311 µM |
| AUAUUUAUUUAGAAGGACAUGAGGAUCACCCAUGUCGCUGGGCCCGGGAAACCGGGCCCGGCCAUGUAGGAUAUAGAUAGAUAU | – | – | 0.00853 µM | 0.00917 µM |
| AACAAAUAUGAUCAUUAUGUAAGGCAGGAUAUCCCACAUGAGGAUCACCCAUGUACAGUACAUAGGGAGAAGGGCCGAAUGGGA | 0.0721 µM | 0.0068 µM | – | – |
| UGUCGGAGCAGAGGAUAUUACAUGAGGAUCACCCAUGUAUGAACCAAUAGCUGGAAACAGCAAUGUAAGAAGGCUGUUCCGACA | – | – | 0.0119 µM | 0.134 µM |
| GACUGACAUGAGGAUCACCCAUGUAUUCGAGCAUGAGGAUAUAUGACUCGUCAUCGGCGGAUAGAAGGCAUGGUUG | 0.163 µM | 0.212 µM | – | – |
| AAGAAGUGAGGAUAUCGAAGACAAAAAAAAAAAAAGUCGAACGAGAAGGCACAUGAGGAUCACCCAUGUAAGAA | – | – | 0.0302 µM | 0.0334 µM |
| AACUAGCUAGGAUAUACAUGAGGAUCACCCAUGUAAAAAAAAAAAAAAAAAUUUUUAUGUAGAAGGAGCUAGUA | – | – | 0.034 µM | 0.0412 µM |

| Sequence | apparent Kd [1] | apparent Kd [2] | apparent Kd [3] | apparent Kd [4] |
| --- | --- | --- | --- | --- |
| GGGUAAAUCGGAGGAUAUCAUGUAAAUACAUGAGGAUCACCCAUGUCGAUGGAGACAUCGGAGAUUGAGAAGGCCGAUGUACCG | 0.175 µM | 0.00942 µM | – | – |
| AGUACUACAGGAUAUACGAGGGAGGUCCACGUGACCCUUCUACAUGAGGAUCACCCAUGUAGAAGGGUAGUACA | – | – | 0.0139 µM | 0.0139 µM |
| GUCAGCUCGUGAGGAUAUACAACACUGCUUCGGCAGUGCAUUAAGAUCACAUGAGGAUCACCCAUGUAGAAGGCACGAGCUGAU | – | – | 0.015 µM | 0.313 µM |
| CUCUUGUGAGGAUAUGUAGGUUACGAGAGCAAAACGAACGGACAGAAGGUACAUGAGGAUCACCCAUGUGGGAU | – | – | 0.109 µM | 0.0954 µM |
| UUCAUGUGAGGAUAUAAAAUGAAUAUAAAUUAUUAUCUUGAUUAGAAGGCACAUGAGGAUCACCCAUGUCUGAA | – | – | 0.0331 µM | 0.0479 µM |
| GCCGGAUUUGUGAGGAUAUACCUAUGGAUACAUAGGUAGAAGGCACAUGAGGAUCACCCAUGUUCCUCACCGGC | – | – | 0.033 µM | 0.288 µM |
| AGCGGAUAACAGUAGGAUAUGGCCAACGCCACAUGAGGAUCACCCAUGUCGUACCGGCACCUGGACUAGAAGGACUGCCUCCCGC | 0.0308 µM | 0.0145 µM | – | – |
| AUAAAGUGAGGAUAUGUAAAAAUAACGAAAGUUAUAAAUAAACAGAAGGCACAUGAGGAUCACCCAUGUCCAAU | – | – | 0.0268 µM | 0.0431 µM |
| UGGCUGAGUCGAGGAUAUGAUCUUCAUAUAUAUACAUGAGGAUCACCCAUGUAUAAUUACAUGGAUCAGAAGGCGACUCAGCCA | 0.0316 µM | 0.0115 µM | – | – |
| CGCUCAAUUCUUUAGGUUAGAAUCAGAAGGCGUAACAUGAGGAUCACCCAUGUAUAGACGUGUAACGAGGAUAUGAAUUGAGCG | – | – | 0.00564 µM | 0.00546 µM |
| GCCAUCACAUGAGGAUAUGCUCCCGUUUCGGGAGCAGAAGGCGUGUCAUUAGACAUGAGGAUCACCCAUGUAGUUAAGAUGGCA | 0.667 µM | 0.0228 µM | – | – |
| GGUGUGUCAGGAUAUCAACACACGGCAGCAGCGUUAUGCGUUGAGAAGGGACAUGAGGAUCACCCAUGUGACGG | – | – | 0.046 µM | 0.0709 µM |
| ACAUGAUCAGGAUAUACAUGAGGAUCACCCAUGUAAAUCAAAAAAAAACUUUCUUUAUGUAGAAGGGAUCUUGU | – | – | 0.0144 µM | 0.0155 µM |
| GUAGCUAUCGGAGGAUAUUCAUACGGGAAACGGACAUGAGGAUCACCCAUGUGGCGAAAGCCUUGGGAGAAGGCCGAUAGCUAC | 0.0374 µM | 0.00889 µM | – | – |
| CCUCUACAUGAGGAUCACCCAUGUGAGGAUAUGCGAGGCACGCCCGAUGGGCGCGCCGGUAGAAGGCAUGUGGU | – | – | 0.0236 µM | 0.0494 µM |
| UUCCCAGCGGGAGGAUAUGGUGCCUUAUUGGUGCUAGAAGGUCCAACAUGAGGAUCACCCAUGUGGGAGUGGUCUAAUGACCUC | 0.212 µM | 0.144 µM | – | – |
| GCCUCAUAGUAGAAGGGACUUCGGCUGUUAAGCAUCAUCUCCAUUUCACAUGAGGAUCACCCAUGUCAGGAUAUACUAAGAGGC | – | – | 0.0103 µM | 0.0249 µM |
| UUGUGGGAGCAGGAUAUCUUAGUUUGGUUGUGUGGAGAAGGGCUGACAUGAGGAUCACCCAUGUGGUCCUAGAU | – | – | 0.0241 µM | 0.0295 µM |
| GGCGGGCGAAACAUGAGGAUCACCCAUGUGUUAUAAUUAAUAUAGGAUAUGUUUAUACUUUUUGGGCAGAAGGAUGCGCCUGCC | 0.0978 µM | 0.0675 µM | – | – |
| CCCUCGCGAGGAUAUGCAUCCUCCCUCAUUUCUUUCACUACACAUGAGGAUCACCCAUGUAGAAGGCGCUCUCC | – | – | 0.0499 µM | 0.0386 µM |
| AGUUUGCGGCAGGAUAUCCAUCCGCGGUGUGGUGGAGAAGGGCUGACAUGAGGAUCACCCAUGUGCGUCCUGUA | – | – | 0.0232 µM | 0.0325 µM |
| UUGUUGUGUGUAGGAUAUGCAUAUUAUUAUUAUGCAGAAGGACAUGAGGAUCACCCAUGUAUAUUAUUAUUAUAUAUUAUAUAU | – | – | 0.0311 µM | 0.0366 µM |
| UGAAAUCAUGUAGGAUAUGCAUGGCGAAGCUACGCAGAAGGACAUGAGGAUCACCCAUGUUAUAGCUACCCAGUUCGGUGGCAC | – | – | 0.046 µM | 0.137 µM |
| CACAUUUUAACAGGAUAUGUAUGGUUGCUUAUUAUUGCAUAUUCAAUUAUUACAGAAGGGUUAUACAUGAGGAUCACCCAUGUG | 0.021 µM | 0.0155 µM | – | – |
